Results from different studies.
Each line is one published result; the experiments were not run side by side.
Effect on: cell growth or viability

SMILES	cell line	test	setting	IC50
N.N.[Cl][Pt][Cl]	NIH3T3		96 h	6.78 µM
COc1cc(C(=O)c2nc(-c3cccc4ncccc34)c[nH]2)cc(OC)c1OC	PC-3	MTS	72 h	> 1 µM
CC[C@H](C)[C@H](NC(=O)CN)C(=O)NCC(=O)N[C@@H](C)C(=O)N[C@H](C(=O)N[C@@H](CC(C)C)C(=O)N[C@@H](CCCCN)C(=O)N[C@H](C(=O)N[C@@H](CC(C)C)C(=O)N[C@H](C(=O)N[C@H](C(=O)NCC(=O)N[C@@H](CC(C)C)C(=O)N1CCC[C@H]1C(=O)N[C@@H](C)C(=O)N[C@@H](CC(C)C)C(=O)N[C@H](C(=O)N[C@@H](CO)C(=O)N[C@@H](Cc1c[nH]c2ccccc12)C(=O)N[C@H](C(=O)N[C@@H](CCCCN)C(=O)N[C@@H](CCCNC(=N)N)C(=O)N[C@@H](CCCCN)C(=O)N[C@@H](CCCNC(=N)N)C(=O)N[C@@H](CCC(N)=O)C(=O)N[C@@H](CCC(N)=O)C(N)=O)[C@@H](C)CC)[C@@H](C)CC)[C@@H](C)O)[C@@H](C)O)C(C)C)C(C)C	IPEC-J2	MTT	24 h	8.58 µM
CC(C)[C@H](NC(=O)[C@H](CCCCN)NC(=O)[C@H](Cc1c[nH]c2ccccc12)NC(=O)[C@H](Cc1c[nH]c2ccccc12)NC(=O)[C@H](CCCNC(=N)N)NC(=O)[C@H](Cc1c[nH]c2ccccc12)NC(=O)[C@H](Cc1c[nH]cn1)NC(=O)[C@@H](N)CCCNC(=N)N)C(=O)N[C@@H](Cc1c[nH]cn1)C(=O)N[C@@H](Cc1c[nH]c2ccccc12)C(=O)N[C@@H](CCCNC(=N)N)C(=O)N[C@@H](CCC(=O)O)C(=O)N[C@@H](Cc1c[nH]c2ccccc12)C(N)=O	A549	MTT	24 h	> 500 µM
COc1cc(C(=O)c2nc(-c3cccc4[nH]ccc34)cn2C)cc(OC)c1OC	PC-3	MTS	72 h	0.17 µM
COc1c(C)c2c(c(O)c1C/C=C(\C)CCC(=O)O)C(=O)OC2	JIMT-1			1.15 µM
CC[C@H](C)[C@H](NC(=O)[C@H](CCCNC(=N)N)NC(=O)[C@H](CCCNC(=N)N)NC(=O)[C@H](CCCCN)NC(=O)[C@H](CCCNC(=N)N)NC(=O)[C@H](CCCNC(=N)N)NC(=O)[C@H](CCCNC(=N)N)NC(=O)[C@H](CC(C)C)NC(=O)[C@H](CCCNC(=N)N)NC(=O)CNC(=O)[C@H](CCSC)NC(=O)[C@@H](N)CCSC)C(=O)N[C@@H](CCCCN)C(N)=O	A549	MTT	24 h	> 500 µM
CC[C@@]1(O)C(=O)OCc2c1cc1n(c2=O)Cc2cc3ccccc3nc2-1	U-251	SRB	48 h	0.064 µM
COc1cc(C(=O)c2nc(-c3cccc4c3ccn4C)c[nH]2)cc(OC)c1OC	PC-3	MTS	72 h	0.0127 µM
CC[C@H](C)[C@H](NC(=O)[C@H](CCCCN)NC(=O)[C@H](CCCCN)NC(=O)[C@H](CC(C)C)NC(=O)[C@H](CC(C)C)NC(=O)[C@H](CCCCN)NC(=O)[C@H](CCCCN)NC(=O)[C@H](CC(C)C)NC(=O)[C@H](CCCCN)NC(=O)[C@H](CCCCN)NC(=O)[C@@H](N)CC(C)C)C(=O)N[C@@H](CCCCN)C(=O)N[C@@H](CCCNC(=N)N)C(N)=O	A549	MTT	24 h	> 500 µM
S=P1(c2ccccc2)CCCCC1	PC-3	MTT	72 h	> 100 µM
COc1cc(C(=O)c2nc(-c3ccc4[nH]ccc4c3)c[nH]2)cc(OC)c1OC	PC-3	MTS	72 h	0.0277 µM
N.N.[Cl][Pt][Cl]	MEG-01	ATP luminescence	72 h	5.17 µM
CC(=N)S	NIH3T3		96 h, 3D culture	332 µM
CC[C@H](C)[C@H](NC(=O)[C@H](CCCNC(=N)N)NC(=O)CNC(=O)[C@H](CCCCN)NC(=O)[C@H](CCCNC(=N)N)NC(=O)[C@H](CCCNC(=N)N)NC(=O)[C@H](CC(C)C)NC(=O)[C@H](CCC(N)=O)NC(=O)CNC(=O)[C@H](CCCCN)NC(=O)[C@@H](N)CCSC)C(=O)N[C@@H](CCCNC(=N)N)C(N)=O	A549	MTT	24 h	> 500 µM
N.N.[Cl][Pt][Cl]	A549	MTT	48 h	5.55 µM
